Test results taken from ChEMBL document CHEMBL1156973, “(-)-Carbodine: enantiomeric synthesis and in vitro antiviral activity against various strains of influenza virus including H5N1 (avian influenza) and novel 2009 H1N1 (swine flu)” (Bioorg Med Chem Lett, 2010).

Columns and labels:
[1] = test system: H5N1 subtype; assay: Antiviral activity against Influenza A virus Duck/MN/1525/81/H5N1 infected MDCK cells after 42 to 46 hrs by neutral red dye uptake assay; format: functional, organism-based, Influenza A virus (A/duck/Minnesota/1525/1981(H5N1)); conditions: mdck
[2] = Selectivity ratio of IC50 for MDCK cells to EC50 for Influenza A virus Vietnam/1203/ 2004H/H5N1 by neutral red dye uptake assay; format: ADME, cell-based; conditions: dog, mdck
Procedure, shortened: (§1)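 Neutral red uptake in MDCK cells: IC50 (50% inhibition of uninfected cells) divided by EC50 (50% inhibition of virus effect), both from replicate serial-dilution assays.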

[3] = test system: Influenza A virus; assay: Antiviral activity against Influenza A virus Wisconsin/67/2005/H3N2 infected MDCK cells after 42 to 46 hrs by neutral red dye uptake assay; format: functional, organism-based, Influenza A virus (A/Wisconsin/67/2005(H3N2)); conditions: mdck
Procedure, shortened: (§2)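 Triplicate MDCK wells got serial compound dilutions, then ≤300 CCID50 of virus, with the same inoculum for all replicates. Antiviral effect was read by neutral red dye uptake. EC50 is the concentration giving 50% inhibition of the virus effect, as the mean of triplicates.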

[4] = test system: Influenza B virus; assay: Antiviral activity against Influenza B virus Malaysia/2506/2004 infected MDCK cells after 42 to 46 hrs by neutral red dye uptake assay; format: functional, organism-based, B/Malaysia/2506/2004; conditions: mdck; procedure, shortened: as §2
[5] = Selectivity ratio of IC50 for MDCK cells to EC50 for inhibition of virus-induced cytopathic effect of Influenza A virus California/07/2009 /H1N1; format: cell-based; conditions: dog, mdck
Procedure, shortened: (§3)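 IC50 (50% inhibition of uninfected MDCK cells) divided by EC50 (concentration reducing virus-induced CPE by 50%, scored visually), both from replicate serial-dilution assays.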

[6] = Selectivity ratio of IC50 for MDCK cells to EC50 for inhibition of virus-induced cytopathic effect of Influenza B virus Malaysia/2506/2004; format: cell-based; conditions: dog, mdck; procedure, shortened: as §3
[7] = Selectivity ratio of IC50 for MDCK cells to EC90 for Influenza A virus Duck/MN/1525/81/H5N1 by virus yield reduction assay; format: ADME, cell-based; conditions: dog, mdck
Procedure, shortened: (§4)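 IC50 (50% inhibition of uninfected MDCK cells) divided by EC90 (concentration reducing the infectious virus titer by 90% in the yield reduction assay).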

[8] = Selectivity ratio of IC50 for MDCK cells to EC50 for Influenza A virus Hong Kong/213/2003/H5N1 by neutral red dye uptake assay; format: ADME, cell-based; conditions: dog, mdck; procedure, shortened: as §1
[9] = Selectivity ratio of IC50 for MDCK cells to EC90 for Influenza A virus Vietnam/1203/ 2004H/H5N1 by virus yield reduction assay; format: ADME, cell-based; conditions: dog, mdck; procedure, shortened: as §4
[10] = test system: Influenza A virus; assay: Antiviral activity against Influenza A virus Vietnam/1203/ 2004H/H5N1 infected MDCK cells after 3 days by virus yield reduction assay; format: functional, A/Viet Nam/1203/2004(H5N1)
[11] = Selectivity ratio of IC50 for MDCK cells to EC50 for inhibition of virus-induced cytopathic effect of Influenza A virus Wisconsin/67/2005/H3N2; format: cell-based; conditions: dog, mdck; procedure, shortened: as §3
[12] = test system: H5N1 subtype; assay: Antiviral activity against Influenza A virus Gull/PA/4175/83/H5N1 infected MDCK cells assessed as inhibition of virus-induced cytopathic effect after 3 days; format: functional, organism-based, Influenza A virus (A/gull/Pennsylvania/4175/83(H5N1)); conditions: mdck
[13] = Selectivity ratio of IC50 for MDCK cells to EC90 for Influenza A virus Hong Kong/213/2003/H5N1 by virus yield reduction assay; format: ADME, cell-based; conditions: dog, mdck; procedure, shortened: as §4
[14] = Selectivity ratio of IC50 for MDCK cells to EC50 for Influenza A virus Wisconsin/67/2005/H3N2 by neutral red dye uptake assay; format: ADME, cell-based; conditions: dog, mdck; procedure, shortened: as §1
[15] = Selectivity ratio of IC50 for MDCK cells to EC50 for inhibition of virus-induced cytopathic effect of Influenza A virus Vietnam/1203/ 2004H/H5N1; format: cell-based; conditions: dog, mdck; procedure, shortened: as §3
[16] = Selectivity ratio of IC50 for MDCK cells to EC50 for inhibition of virus-induced cytopathic effect of Influenza A virus Gull/PA/4175/83/H5N1; format: cell-based; conditions: dog, mdck; procedure, shortened: as §3
[17] = Selectivity ratio of IC50 for MDCK cells to EC90 for Influenza A virus California/07/2009 /H1N1 by virus yield reduction assay; format: ADME, cell-based; conditions: dog, mdck; procedure, shortened: as §4
[18] = test system: Influenza B virus; assay: Antiviral activity against Influenza B virus Malaysia/2506/2004 infected MDCK cells after 3 days by virus yield reduction assay; format: functional, B/Malaysia/2506/2004
Procedure, shortened: (§5)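 Yield reduction assay: MDCK cells got serial compound dilutions and ≤300 CCID50 virus, in triplicate. Progeny virus was titrated. EC90 is the concentration reducing the infectious titer by 90%, as the mean of triplicates.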

[19] = Selectivity ratio of IC50 for MDCK cells to EC50 for Influenza A virus California/07/2009 /H1N1 by neutral red dye uptake assay; format: ADME, cell-based; conditions: dog, mdck; procedure, shortened: as §1
[20] = Selectivity ratio of IC50 for MDCK cells to EC50 for inhibition of virus-induced cytopathic effect of Influenza A virus Duck/MN/1525/81/H5N1; format: cell-based; conditions: dog, mdck; procedure, shortened: as §3
[21] = test system: Influenza A virus; assay: Antiviral activity against Influenza A virus California/07/2009 /H1N1 infected MDCK cells assessed as inhibition of virus-induced cytopathic effect after 3 days; format: functional, organism-based, A/California/07/2009(H1N1); conditions: mdck
[22] = Selectivity ratio of IC50 for MDCK cells to EC90 for Influenza A virus Solomon Islands/03/2006/H1N1 by virus yield reduction assay; format: ADME, cell-based; conditions: dog, mdck; procedure, shortened: as §4
[23] = Selectivity ratio of IC50 for MDCK cells to EC50 for Influenza A virus Duck/MN/1525/81/H5N1 by neutral red dye uptake assay; format: ADME, cell-based; conditions: dog, mdck; procedure, shortened: as §1
[24] = test system: Influenza A virus (A/Puerto Rico/8/1934(H1N1)); assay: Antiviral activity against Influenza A virus Solomon Islands/03/2006/H1N1 infected MDCK cells after 42 to 46 hrs by neutral red dye uptake assay; format: functional, organism-based, Influenza A virus (A/Solomon Islands/3/2006(H1N1)); conditions: mdck; procedure, shortened: as §2
[25] = test system: Influenza A virus; assay: Antiviral activity against Influenza A virus Vietnam/1203/ 2004H/H5N1 infected MDCK cells assessed as inhibition of virus-induced cytopathic effect after 3 days; format: functional, organism-based, A/Viet Nam/1203/2004(H5N1); conditions: mdck
[26] = test system: Influenza A virus; assay: Antiviral activity against Influenza A virus Vietnam/1203/ 2004H/H5N1 infected MDCK cells after 42 to 46 hrs by neutral red dye uptake assay; format: functional, organism-based, A/Viet Nam/1203/2004(H5N1); conditions: mdck
[27] = test system: Influenza B virus; assay: Antiviral activity against Influenza B virus Malaysia/2506/2004 infected MDCK cells assessed as inhibition of virus-induced cytopathic effect after 3 days; format: functional, organism-based, B/Malaysia/2506/2004; conditions: mdck
Procedure, shortened: (§6)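 Triplicate MDCK (ATCC CCL-34) wells got serial dilutions of compound. They were then inoculated with ≤300 CCID50, enough for ~100% CPE in control wells within 3 days, using the same inoculum for all replicates. CPE was scored visually. EC50 is the concentration reducing CPE by 50%, as the mean of triplicates.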

[28] = test system: Influenza A virus; assay: Antiviral activity against Influenza A virus Wisconsin/67/2005/H3N2 infected MDCK cells assessed as inhibition of virus-induced cytopathic effect after 3 days; format: functional, organism-based, Influenza A virus (A/Wisconsin/67/2005(H3N2)); conditions: mdck; procedure, shortened: as §6
[29] = test system: Influenza A virus; assay: Antiviral activity against Influenza A virus California/07/2009 /H1N1 infected MDCK cells after 42 to 46 hrs by neutral red dye uptake assay; format: functional, organism-based, A/California/07/2009(H1N1); conditions: mdck
[30] = test system: H5N1 subtype; assay: Antiviral activity against Influenza A virus Duck/MN/1525/81/H5N1 infected MDCK cells assessed as inhibition of virus-induced cytopathic effect after 3 days; format: functional, organism-based, Influenza A virus (A/duck/Minnesota/1525/1981(H5N1)); conditions: mdck
[31] = Selectivity ratio of IC50 for MDCK cells to EC90 for Influenza A virus Wisconsin/67/2005/H3N2 by virus yield reduction assay; format: ADME, cell-based; conditions: dog, mdck; procedure, shortened: as §4
[32] = Selectivity ratio of IC50 for MDCK cells to EC50 for Influenza B virus Malaysia/2506/2004 by neutral red dye uptake assay; format: ADME, cell-based; conditions: dog, mdck; procedure, shortened: as §1
[33] = Selectivity ratio of IC50 for MDCK cells to EC50 for inhibition of virus-induced cytopathic effect of Influenza A virus Solomon Islands/03/2006/H1N1; format: cell-based; conditions: dog, mdck; procedure, shortened: as §3
[34] = test system: Influenza A virus; assay: Antiviral activity against Influenza A virus Wisconsin/67/2005/H3N2 infected MDCK cells after 3 days by virus yield reduction assay; format: functional, Influenza A virus (A/Wisconsin/67/2005(H3N2)); procedure, shortened: as §5
[35] = test system: H5N1 subtype; assay: Antiviral activity against Influenza A virus Gull/PA/4175/83/H5N1 infected MDCK cells after 42 to 46 hrs by neutral red dye uptake assay; format: functional, organism-based, Influenza A virus (A/gull/Pennsylvania/4175/83(H5N1)); conditions: mdck
[36] = Selectivity ratio of IC50 for MDCK cells to EC50 for Influenza A virus Solomon Islands/03/2006/H1N1 by neutral red dye uptake assay; format: ADME, cell-based; conditions: dog, mdck; procedure, shortened: as §1
[37] = test system: H5N1 subtype; assay: Antiviral activity against Influenza A virus Hong Kong/213/2003/H5N1 infected MDCK cells after 3 days by virus yield reduction assay; format: functional, Influenza A virus (A/Hong Kong/213/2003(H5N1))
[38] = Selectivity ratio of IC50 for MDCK cells to EC50 for Influenza A virus Gull/PA/4175/83/H5N1 by neutral red dye uptake assay; format: ADME, cell-based; conditions: dog, mdck; procedure, shortened: as §1
[39] = test system: H5N1 subtype; assay: Antiviral activity against Influenza A virus Duck/MN/1525/81/H5N1 infected MDCK cells after 3 days by virus yield reduction assay; format: functional, Influenza A virus (A/duck/Minnesota/1525/1981(H5N1))
[40] = test system: Influenza A virus; assay: Antiviral activity against Influenza A virus California/07/2009 /H1N1 infected MDCK cells after 3 days by virus yield reduction assay; format: functional, A/California/07/2009(H1N1)
[41] = Antiviral activity against Influenza A virus Solomon Islands/03/2006/H1N1 infected MDCK cells assessed as inhibition of virus-induced cytopathic effect after 3 days; format: functional, organism-based, Influenza A virus (A/Solomon Islands/3/2006(H1N1)); conditions: mdck; procedure, shortened: as §6
[42] = Selectivity ratio of IC50 for MDCK cells to EC90 for Influenza B virus Malaysia/2506/2004 by virus yield reduction assay; format: ADME, cell-based; conditions: dog, mdck; procedure, shortened: as §4
[43] = test system: Influenza A virus (A/Puerto Rico/8/1934(H1N1)); assay: Antiviral activity against Influenza A virus Solomon Islands/03/2006/H1N1 infected MDCK cells after 3 days by virus yield reduction assay; format: functional, Influenza A virus (A/Solomon Islands/3/2006(H1N1)); procedure, shortened: as §5
[44] = test system: H5N1 subtype; assay: Antiviral activity against Influenza A virus Hong Kong/213/2003/H5N1 infected MDCK cells after 42 to 46 hrs by neutral red dye uptake assay; format: functional, organism-based, Influenza A virus (A/Hong Kong/213/2003(H5N1)); conditions: mdck

Nc1ccn([C@@H]2C[C@H](CO)[C@@H](O)[C@H]2O)c(=O)n1 (racemic)
EC50 [1]: 5000 nM
Ratio IC50/EC50 [2]: > 143
EC50 [3]: 4600 nM
EC50 [4]: 1300 nM
Ratio IC50/EC50 [5]: > 276
Ratio IC50/EC50 [6]: > 518
Ratio [7]: > 24
Ratio IC50/EC50 [8]: > 230
Ratio [9]: > 34
EC90 [10]: 12100 nM
Ratio IC50/EC50 [11]: > 148
EC50 [12]: 1100 nM
Ratio [13]: > 207
Ratio IC50/EC50 [14]: > 90
Ratio IC50/EC50 [15]: > 414
Ratio IC50/EC50 [16]: > 376
Ratio [17]: > 94
EC90 [18]: 3800 nM
Ratio IC50/EC50 [19]: > 218
Ratio IC50/EC50 [20]: > 173
EC50 [21]: 1500 nM
Ratio [22]: > 180
Ratio IC50/EC50 [23]: > 83
EC50 [24]: 2000 nM
EC50 [25]: 1000 nM
EC50 [26]: 2900 nM
EC50 [27]: 800 nM
EC50 [28]: 2800 nM
EC50 [29]: 1900 nM
EC50 [30]: 2400 nM
Ratio [31]: > 118
Ratio IC50/EC50 [32]: > 318
Ratio IC50/EC50 [33]: > 218
EC90 [34]: 3500 nM
EC50 [35]: 1400 nM
Ratio IC50/EC50 [36]: > 207
EC90 [37]: 2000 nM
Ratio IC50/EC50 [38]: > 296
EC90 [39]: 17600 nM
EC90 [40]: 4400 nM
EC50 [41]: 1900 nM
Ratio [42]: > 109
EC90 [43]: 2300 nM
EC50 [44]: 1800 nM
